Measured values: ChEMBL document CHEMBL1139407, “Pyridyl and thiazolyl bisamide CSF-1R inhibitors for the treatment of cancer” (Bioorg Med Chem Lett, 2008)
pIC50: −log10 of the molar value.

Assays:
[1] = target: Tyrosine-protein kinase HCK (Homo sapiens) (UniProt P08631); experiment: Inhibition of Hck assessed as residual enzyme activity at 1 uM
[2] = target: Cyclin-dependent kinase 2 (Homo sapiens) (UniProt P24941); experiment: Inhibition of CDK2/cyclinA assessed as residual enzyme activity at 1 uM
[3] = target: T1, Macrophage colony-stimulating factor 1 receptor (Homo sapiens, UniProt P07333); experiment: Inhibition of CSF1R assessed as residual enzyme activity at 1 uM
[4] = target: Tyrosine-protein kinase JAK2 (Homo sapiens) (UniProt O60674); experiment: Inhibition of JAK2 assessed as residual enzyme activity at 1 uM
[5] = Bioavailability in rat at 3 mg/kg, iv and 10 mg/kg, po; format: ADME, organism-based; conditions: in vivo
[6] = target: Vascular endothelial growth factor receptor 2 (Homo sapiens) (UniProt P35968); experiment: Inhibition of KDR assessed as residual enzyme activity at 1 uM
[7] = target: Glycogen synthase kinase-3 beta (Homo sapiens) (UniProt P49841); experiment: Inhibition of GSK3-beta assessed as residual enzyme activity at 1 uM
[8] = target: Insulin receptor (Homo sapiens) (UniProt P06213); experiment: Inhibition of insulin receptor assessed as residual enzyme activity at 1 uM
[9] = target: RAF proto-oncogene serine/threonine-protein kinase (Homo sapiens) (UniProt P04049); experiment: Inhibition of cRaf assessed as residual enzyme activity at 1 uM
Mus musculus [10] = experiment: Inhibition of phosphorylated CSF1R level in 3T3/CSF1R mutant cells xenografted nude mouse at 50 mg/kg, po after 6 hrs by ELISA; format: functional
Procedure, shortened: (§1)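 3T3 cells expressing constitutively active human mutant full-length CSF-1R (301–969) were implanted subcutaneously at 5 × 10⁶ cells in female nude mice and grown to tumors >250 mm³. After dosing, tumors were assayed for pCSF-1R by ELISA, and plasma was sampled for drug levels.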

[11] = target: Inhibitor of nuclear factor kappa-B kinase subunit beta (Homo sapiens) (UniProt O14920); experiment: Inhibition of IKK-beta assessed as residual enzyme activity at 1 uM
[12] = Clearance in rat at 3 mg/kg, iv and 10 mg/kg, po; format: ADME, organism-based; conditions: in vivo
[13] = target: Platelet-derived growth factor receptor beta (Homo sapiens) (UniProt P09619); experiment: Inhibition of PDGFRbeta assessed as residual enzyme activity at 1 uM
[14] = target: Ephrin type-A receptor 2 (Homo sapiens) (UniProt P29317); experiment: Inhibition of EphA2 assessed as residual enzyme activity at 1 uM
[15] = target: Angiopoietin-1 receptor (Homo sapiens) (UniProt Q02763); experiment: Inhibition of Tie2 assessed as residual enzyme activity at 1 uM
[16] = target: Serine/threonine-protein kinase pim-1 (Homo sapiens) (UniProt P11309); experiment: Inhibition of Pim-1 assessed as residual enzyme activity at 1 uM
NIH3T3 = experiment: Antiproliferative activity against mouse 3T3 cells expressing human CSF1R after 72 hrs by Celltiter assay; format: functional
Procedure, shortened: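 3T3 cells engineered with human full-length CSF-1R, seeded in phenol red-free DMEM with 0.05% BSA and incubated overnight. Treated with DMEM containing 80 ng/ml M-CSF plus insulin, transferrin and selenium at multiple compound concentrations. […] Growth read by MTS-type CellTiter 96 Aqueous One after 72 h.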

[17] = target: Proto-oncogene tyrosine-protein kinase Src (Homo sapiens) (UniProt P12931); experiment: Inhibition of Src assessed as residual enzyme activity at 1 uM
[18] = target: Mitogen-activated protein kinase 1 (Homo sapiens) (UniProt P28482); experiment: Inhibition of MAPK1 assessed as residual enzyme activity at 1 uM
Mus musculus [19] = experiment: Inhibition of phosphorylated CSF1R level in 3T3/CSF1R mutant cells xenografted nude mouse at 50 mg/kg, po after 2 hrs by ELISA; format: functional; procedure, shortened: as §1
[20] = target: Insulin-like growth factor 1 receptor (Homo sapiens) (UniProt P08069); experiment: Inhibition of IGF1-R assessed as residual enzyme activity at 1 uM
[21] = target: Fibroblast growth factor receptor 1 (Homo sapiens) (UniProt P11362); experiment: Inhibition of FGFR1 assessed as residual enzyme activity at 1 uM
[22] = target: Epidermal growth factor receptor (Homo sapiens) (UniProt P00533); experiment: Inhibition of EGFR assessed as residual enzyme activity at 1 uM
[23] = Half life in rat at 3 mg/kg, iv and 10 mg/kg, po; format: ADME, organism-based; conditions: in vivo
[24] = target: Hepatocyte growth factor receptor (Homo sapiens) (UniProt P08581); experiment: Inhibition of Met assessed as residual enzyme activity at 1 uM
[25] = target: Receptor-type tyrosine-protein kinase FLT3 (Homo sapiens) (UniProt P36888); experiment: Inhibition of Flt3 assessed as residual enzyme activity at 1 uM
[26] = target: Tyrosine-protein kinase Fyn (Homo sapiens) (UniProt P06241); experiment: Inhibition of Fyn assessed as residual enzyme activity at 1 uM
[27] = Volume of distribution at steady state in rat at 3 mg/kg, iv and 10 mg/kg, po; format: ADME, organism-based; conditions: in vivo, read-out: Vdss
[28] = target: T1, Macrophage colony-stimulating factor 1 receptor; experiment: Inhibition of CSF1R
[29] = target: Mast/stem cell growth factor receptor Kit (Homo sapiens) (UniProt P10721); experiment: Inhibition of cKit assessed as residual enzyme activity at 1 uM

T1 sequence (P07333 whole entry): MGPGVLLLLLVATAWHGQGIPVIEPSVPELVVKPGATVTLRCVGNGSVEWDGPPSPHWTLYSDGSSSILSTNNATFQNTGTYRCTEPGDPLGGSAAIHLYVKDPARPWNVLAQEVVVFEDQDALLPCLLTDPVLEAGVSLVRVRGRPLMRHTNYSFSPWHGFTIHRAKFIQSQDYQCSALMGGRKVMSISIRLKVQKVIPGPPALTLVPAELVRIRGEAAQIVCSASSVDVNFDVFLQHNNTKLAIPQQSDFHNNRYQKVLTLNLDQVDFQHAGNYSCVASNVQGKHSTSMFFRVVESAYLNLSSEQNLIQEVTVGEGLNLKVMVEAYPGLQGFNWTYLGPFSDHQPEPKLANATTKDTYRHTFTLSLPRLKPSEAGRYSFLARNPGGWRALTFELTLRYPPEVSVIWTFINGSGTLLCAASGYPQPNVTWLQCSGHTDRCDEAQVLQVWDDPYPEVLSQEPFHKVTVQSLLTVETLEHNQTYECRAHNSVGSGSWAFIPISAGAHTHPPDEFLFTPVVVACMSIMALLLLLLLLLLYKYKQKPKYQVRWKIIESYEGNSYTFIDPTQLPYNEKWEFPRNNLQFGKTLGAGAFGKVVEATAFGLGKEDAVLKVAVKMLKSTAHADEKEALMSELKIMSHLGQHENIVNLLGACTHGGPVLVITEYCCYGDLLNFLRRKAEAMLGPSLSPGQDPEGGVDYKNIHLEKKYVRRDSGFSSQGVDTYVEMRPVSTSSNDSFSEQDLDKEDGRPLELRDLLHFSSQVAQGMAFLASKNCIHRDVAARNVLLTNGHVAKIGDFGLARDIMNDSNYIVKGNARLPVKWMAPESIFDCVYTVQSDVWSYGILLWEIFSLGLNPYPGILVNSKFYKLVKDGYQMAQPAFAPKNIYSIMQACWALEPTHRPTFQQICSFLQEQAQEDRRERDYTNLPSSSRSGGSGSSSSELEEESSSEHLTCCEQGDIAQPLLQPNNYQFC
RAF proto-oncogene serine/threonine-protein kinase (Homo sapiens), sequence (P04049 whole entry): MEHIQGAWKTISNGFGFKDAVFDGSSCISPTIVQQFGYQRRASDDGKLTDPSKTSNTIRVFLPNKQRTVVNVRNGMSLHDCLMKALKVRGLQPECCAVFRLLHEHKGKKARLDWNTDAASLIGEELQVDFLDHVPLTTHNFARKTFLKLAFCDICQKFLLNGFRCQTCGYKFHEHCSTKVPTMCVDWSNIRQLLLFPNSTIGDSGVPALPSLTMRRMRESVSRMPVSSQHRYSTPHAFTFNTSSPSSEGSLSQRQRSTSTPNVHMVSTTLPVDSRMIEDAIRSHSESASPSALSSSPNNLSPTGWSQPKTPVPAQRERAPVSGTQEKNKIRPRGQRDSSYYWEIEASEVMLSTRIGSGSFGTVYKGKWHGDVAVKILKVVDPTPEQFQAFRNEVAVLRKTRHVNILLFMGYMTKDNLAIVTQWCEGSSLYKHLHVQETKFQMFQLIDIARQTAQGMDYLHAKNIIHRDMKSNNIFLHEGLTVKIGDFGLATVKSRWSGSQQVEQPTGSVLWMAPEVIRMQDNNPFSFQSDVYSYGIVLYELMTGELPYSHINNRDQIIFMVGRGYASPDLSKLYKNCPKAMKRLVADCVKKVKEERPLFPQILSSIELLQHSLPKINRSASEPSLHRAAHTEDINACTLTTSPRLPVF
Fibroblast growth factor receptor 1 (Homo sapiens), sequence (P11362 22-822 limits assumed): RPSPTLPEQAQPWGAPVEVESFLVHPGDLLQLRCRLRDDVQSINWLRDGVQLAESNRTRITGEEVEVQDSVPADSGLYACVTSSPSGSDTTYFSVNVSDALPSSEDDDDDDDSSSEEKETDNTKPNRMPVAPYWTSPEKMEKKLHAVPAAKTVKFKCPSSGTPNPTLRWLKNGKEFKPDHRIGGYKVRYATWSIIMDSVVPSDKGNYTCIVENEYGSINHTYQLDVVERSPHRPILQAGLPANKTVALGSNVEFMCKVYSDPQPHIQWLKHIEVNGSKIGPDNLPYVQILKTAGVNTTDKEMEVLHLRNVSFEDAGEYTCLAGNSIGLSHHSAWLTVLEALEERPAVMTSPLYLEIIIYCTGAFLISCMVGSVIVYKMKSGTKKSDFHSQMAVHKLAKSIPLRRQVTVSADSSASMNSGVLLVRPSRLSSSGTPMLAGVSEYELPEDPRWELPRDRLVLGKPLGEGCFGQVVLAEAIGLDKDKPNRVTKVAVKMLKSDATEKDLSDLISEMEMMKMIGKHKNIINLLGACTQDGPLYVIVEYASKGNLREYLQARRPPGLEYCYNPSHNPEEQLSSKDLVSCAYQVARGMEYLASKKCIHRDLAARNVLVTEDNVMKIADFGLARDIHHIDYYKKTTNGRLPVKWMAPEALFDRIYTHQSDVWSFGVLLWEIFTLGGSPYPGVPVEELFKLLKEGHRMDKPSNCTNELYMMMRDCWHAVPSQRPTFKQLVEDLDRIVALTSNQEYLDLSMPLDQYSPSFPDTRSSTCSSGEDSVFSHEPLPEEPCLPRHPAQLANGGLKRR
Inhibitor of nuclear factor kappa-B kinase subunit beta (Homo sapiens), sequence (O14920 whole entry): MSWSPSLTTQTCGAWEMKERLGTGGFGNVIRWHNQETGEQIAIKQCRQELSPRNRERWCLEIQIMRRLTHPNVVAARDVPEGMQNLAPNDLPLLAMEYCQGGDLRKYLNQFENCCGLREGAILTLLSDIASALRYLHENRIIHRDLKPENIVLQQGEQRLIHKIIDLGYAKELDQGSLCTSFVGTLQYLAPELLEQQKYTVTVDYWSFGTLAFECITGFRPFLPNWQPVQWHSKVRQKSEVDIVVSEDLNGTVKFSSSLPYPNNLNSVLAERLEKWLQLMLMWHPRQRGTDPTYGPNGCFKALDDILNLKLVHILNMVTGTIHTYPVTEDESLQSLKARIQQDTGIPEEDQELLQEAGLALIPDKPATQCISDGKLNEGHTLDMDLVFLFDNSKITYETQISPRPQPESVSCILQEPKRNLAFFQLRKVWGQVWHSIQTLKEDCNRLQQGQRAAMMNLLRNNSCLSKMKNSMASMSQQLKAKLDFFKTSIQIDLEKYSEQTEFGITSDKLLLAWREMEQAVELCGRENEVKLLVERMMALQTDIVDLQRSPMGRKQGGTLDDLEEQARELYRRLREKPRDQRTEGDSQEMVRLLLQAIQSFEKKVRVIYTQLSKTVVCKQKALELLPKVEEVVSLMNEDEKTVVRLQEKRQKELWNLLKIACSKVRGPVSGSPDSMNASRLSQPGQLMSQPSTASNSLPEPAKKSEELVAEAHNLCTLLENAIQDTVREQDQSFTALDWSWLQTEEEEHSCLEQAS
Platelet-derived growth factor receptor beta (Homo sapiens), sequence (P09619 whole entry): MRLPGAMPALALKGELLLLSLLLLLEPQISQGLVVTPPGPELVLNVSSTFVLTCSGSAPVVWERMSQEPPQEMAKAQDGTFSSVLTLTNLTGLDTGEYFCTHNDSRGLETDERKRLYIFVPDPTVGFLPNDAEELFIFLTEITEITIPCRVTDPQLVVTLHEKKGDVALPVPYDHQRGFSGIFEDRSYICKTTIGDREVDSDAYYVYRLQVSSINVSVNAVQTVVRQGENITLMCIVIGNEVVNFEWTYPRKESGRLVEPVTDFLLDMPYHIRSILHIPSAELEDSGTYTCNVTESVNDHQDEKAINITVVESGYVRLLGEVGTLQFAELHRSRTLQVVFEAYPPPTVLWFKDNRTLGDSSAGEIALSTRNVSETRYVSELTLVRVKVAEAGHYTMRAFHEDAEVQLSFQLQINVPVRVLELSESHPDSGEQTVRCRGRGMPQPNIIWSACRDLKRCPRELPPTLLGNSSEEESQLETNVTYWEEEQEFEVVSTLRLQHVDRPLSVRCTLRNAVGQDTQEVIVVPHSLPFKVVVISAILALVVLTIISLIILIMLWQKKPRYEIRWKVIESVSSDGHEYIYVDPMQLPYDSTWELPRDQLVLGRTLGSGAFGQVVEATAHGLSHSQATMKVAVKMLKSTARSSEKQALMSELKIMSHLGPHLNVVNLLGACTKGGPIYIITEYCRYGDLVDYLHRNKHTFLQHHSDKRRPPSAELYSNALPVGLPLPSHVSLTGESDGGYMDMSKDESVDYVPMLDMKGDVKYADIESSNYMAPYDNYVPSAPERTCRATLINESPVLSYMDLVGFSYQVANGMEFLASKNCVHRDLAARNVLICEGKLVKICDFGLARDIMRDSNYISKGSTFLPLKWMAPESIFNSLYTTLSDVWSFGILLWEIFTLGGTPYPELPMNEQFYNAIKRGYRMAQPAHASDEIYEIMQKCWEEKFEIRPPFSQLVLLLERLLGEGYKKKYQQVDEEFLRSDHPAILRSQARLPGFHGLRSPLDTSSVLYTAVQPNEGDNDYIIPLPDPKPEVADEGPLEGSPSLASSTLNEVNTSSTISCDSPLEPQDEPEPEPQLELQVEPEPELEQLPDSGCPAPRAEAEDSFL
Glycogen synthase kinase-3 beta (Homo sapiens), sequence (P49841 whole entry, looked up): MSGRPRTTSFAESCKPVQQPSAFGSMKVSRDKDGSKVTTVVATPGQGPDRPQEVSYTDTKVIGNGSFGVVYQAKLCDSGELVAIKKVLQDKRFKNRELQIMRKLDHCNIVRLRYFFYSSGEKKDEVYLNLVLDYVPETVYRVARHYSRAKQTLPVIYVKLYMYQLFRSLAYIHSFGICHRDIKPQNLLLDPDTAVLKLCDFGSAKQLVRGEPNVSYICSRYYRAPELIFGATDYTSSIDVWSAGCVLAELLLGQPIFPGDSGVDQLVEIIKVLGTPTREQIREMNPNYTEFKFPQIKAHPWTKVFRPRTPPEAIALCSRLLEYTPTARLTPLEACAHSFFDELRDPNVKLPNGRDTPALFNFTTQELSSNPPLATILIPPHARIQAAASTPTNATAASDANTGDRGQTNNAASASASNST
Serine/threonine-protein kinase pim-1 (Homo sapiens), sequence (P11309 whole entry, looked up): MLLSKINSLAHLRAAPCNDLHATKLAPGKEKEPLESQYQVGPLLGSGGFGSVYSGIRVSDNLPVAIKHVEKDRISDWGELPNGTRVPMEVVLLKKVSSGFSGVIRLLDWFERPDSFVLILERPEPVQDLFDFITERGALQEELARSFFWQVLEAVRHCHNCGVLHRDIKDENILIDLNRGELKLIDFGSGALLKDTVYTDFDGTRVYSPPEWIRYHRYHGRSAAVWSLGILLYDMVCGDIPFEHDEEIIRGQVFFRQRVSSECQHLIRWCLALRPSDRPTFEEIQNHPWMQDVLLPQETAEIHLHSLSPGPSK

Work on `Cc1ncc(NC(=O)c2cc(NC(=O)c3cccc(C(F)(F)F)c3)ccc2Cl)s1` yielded an Activity [1] of 6%, an Activity [2] of 95% and an Activity [3] of 1%. It also gave an Activity [4] of 112%, a bioavailability [5] of 62% and an Activity [6] of 10%. For the same compound, the Activity [7] was 91%, the Activity [8] was 108% and the Activity [9] was 9%. For the same compound, the inhibition in vivo at 50 mg/kg (Mus musculus [10]) was 35%, the Activity [11] was 112% and the clearance [12] was 13 mL/min/kg. For the same compound, the Activity [13] was 45%, the Activity [14] was 5% and the Activity [15] was 111%. The Activity [16] was 116%, the Activity (NIH3T3) was 0.05 µM and the Activity [17] was 10%. The Activity [18] was 116%, the inhibition in vivo at 50 mg/kg (Mus musculus [19]) was 70% and the Activity [20] was 107%. It also gave an Activity [21] of 111%, an Activity [22] of 118% and a half-life [23] of 1.2 h. It also gave an Activity [24] of 109%, an Activity [25] of 114% and an Activity [26] of 7%. It also gave a Vd [27] of 1.1 L/kg, a pIC50 [28] of 8.15 and an Activity [29] of 57%.
